# B1: Osa-1-4 twister ribozyme (parent)
# chain: CCGCCUAACACUGCCAAUGCCGGUCCCAAGCCCGGAUAAAAGUGGAGGGGGCGG
# Variants of: B1
# Experiment: self-cleavage, relative activity (ratio to wild type); higher = more cleavage; co-transcriptional
# Summary of the method: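 The 48 positions downstream of the cleavage site in a DNA template for a 54-nucleotide Oryza sativa twister ribozyme carried 97 % wild-type base and 1 % of each other base. After in vitro transcription (2 h, 37 °C) with co-transcriptional self-cleavage, the RNA was reverse-transcribed with a template-switching oligonucleotide, PCR-amplified and deep-sequenced. Relative activity is the fraction cleaved, judged by reads with or without upstream sequence and normalised to wild type.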
row,Variant,self-cleavage
1,C21U C25A,0.11
2,C21U C25G,0.14
3,C21U G35C,0.1
4,C21U G35U,0.57
5,C21U G35A,0.98
6,C21G U43A,0.09
7,C21G U43C,0.05
8,C21G U43G,0.08
9,C21A G19A,0.4
10,C21A G19U,0.07
11,C21A G19C,0.03
12,C21A U43C,0.11
13,C21A U43A,0.09
14,C21A U43G,0.1
15,C21A G48C,0.07
16,C21A G48U,0.05
17,C21A G48A,0.06
18,C21G C26A,0.02
19,C21G C26G,0.05
20,C21G C26U,0.06
21,C21G G34C,0.83
22,C21G G34U,0.89
23,C21G G34A,0.3
24,C21G C9G,0.07

row,Variant,self-cleavage
1,C21G C9A,0.04
2,C21G C9U,0.04
3,C20U C9A,0.38
4,C20U C9G,0.73
5,C20U C9U,0.68
6,C21A C31A,0.04
7,C21A C31G,0.07
8,C21A C31U,0.21
9,C21A G13U,0.04
10,C21A G13A,0.07
11,C21A G13C,0.03
12,C21U G34A,1.05
13,C21U G34C,0.96
14,C21U G34U,1.05
15,C20U G44U,0.87
16,C20U G44C,0.88
17,C20U G44A,0.87
18,C21A G30A,0.03
19,C21A G30U,0.04
20,C21A G30C,0.04
21,C21G G30C,0.02
22,C21G G30U,0.02
23,C21G G30A,0.02
24,C21G G50U,0.1

row,Variant,self-cleavage
1,C21G G50C,0.06
2,C21G G50A,0.09
3,C21U G19U,0.21
4,C21U G19A,0.66
5,C21U G19C,0.04
6,C20U U24C,0.38
7,C20U U24G,0.08
8,C20U U24A,0.44
9,C20G U18A,0.13
10,C20G U18C,0.2
11,C20G U18G,0.09
12,C20G U43G,0.09
13,C20G U43A,0.07
14,C20G U43C,0.07
15,C20U G53A,0.75
16,C20U G53C,0.09
17,C20U G53U,0.38
18,C20U G54C,0.84
19,C20U G54A,0.75
20,C20U G54U,0.85
21,C21A G50U,0.52
22,C21A G50C,0.24
23,C21A G50A,0.85
24,C21A G34C,0.92

row,Variant,self-cleavage
1,C21A G34A,0.91
2,C21A G34U,1.05
3,C21U C27U,0.14
4,C21U C27G,0.09
5,C21U C27A,0.15
6,C21A G51A,0.31
7,C21A G51C,0.07
8,C21A G51U,0.25
9,C21G U12A,0.08
10,C21G U12G,0.06
11,C21G U12C,0.04
12,C20U C32U,0.15
13,C20U C32G,0.13
14,C20U C32A,0.08
15,C21U G22U,0.1
16,C21U G22C,0.17
17,C21U G22A,0.26
18,C21A G47A,0.07
19,C21A G47C,0.05
20,C21A G47U,0.07
21,C21G G49A,0.05
22,C21G G49C,0.03
23,C21G G49U,0.02
24,C21A C33U,0.07

row,Variant,self-cleavage
1,C21A C33G,0.03
2,C21A C33A,0.09
3,C20U G45U,0.14
4,C20U G45C,0.06
5,C20U G45A,0.35
6,C21A G35C,0.06
7,C21A G35A,0.87
8,C21A G35U,0.44
9,C20U U12A,0.83
10,C20U U12C,0.49
11,C20U U12G,0.46
12,C20U G23C,0.05
13,C20U G23A,0.27
14,C20U G23U,0.13
15,C21G C32G,0.06
16,C21G C32A,0.03
17,C21G C32U,0.02
18,C21A U24G,0.06
19,C21A U24C,0.06
20,C21A U24A,0.07
21,C21U C33G,0.07
22,C21U C33A,0.08
23,C21U C33U,0.47
24,C21A U12C,0.14

row,Variant,self-cleavage
1,C21A U12A,0.18
2,C21A U12G,0.12
3,C21G G48U,0.02
4,C21G G48C,0.03
5,C21G G48A,0.03
6,C20U G22C,0.06
7,C20U G22A,0.6
8,C20U G22U,0.5
9,C21A G49C,0.05
10,C21A G49A,0.07
11,C21A G49U,0.06
12,C21A C25U,0.16
13,C21A C25G,0.07
14,C21A C25A,0.08
15,C21G G44U,0.08
16,C21G G44A,0.09
17,C21G G44C,0.08
18,C20G U37C,0.19
19,C20G U37A,0.2
20,C20G U37G,0.19
21,C21G G53A,0.08
22,C21G G53C,0.02
23,C21G G53U,0.04
24,C21G G35U,0.06

row,Variant,self-cleavage
1,C21G G35A,0.08
2,C21G G35C,0.03
3,C21G G23A,0.07
4,C21G G23C,0.03
5,C21G G23U,0.07
6,C21G C33G,0.05
7,C21G C33A,0.03
8,C21G C33U,0.05
9,C21A C26A,0.05
10,C21A C26G,0.09
11,C21A C26U,0.2
12,C21G G51A,0.07
13,C21G G51C,0.02
14,C21G G51U,0.06
15,C21G C25G,0.03
16,C21G C25U,0.05
17,C21G C25A,0.04
18,C21G,0.08
19,C21U,1.03
20,C21A,0.93
21,C20U G19U,0.65
22,C20U G19C,0.18
23,C20U G19A,0.9

# From the RNAGym collection of RNA variant scans (doi:10.1002/anie.201605470)
